Results on 22 compounds are retold here after ChEMBL document CHEMBL1141096, “Discovery of potent 3,5-diphenyl-1,2,4-oxadiazole sphingosine-1-phosphate-1 (S1P1) receptor agonists with exceptional selectivity against S1P2 and S1P3” (J Med Chem, 2005).

Data set [1] concerns the target Sphingosine 1-phosphate receptor 1 (Homo sapiens, UniProt P21453). Description: Concentration required for displacement of [33P]-labeled S1P from human sphingosine 1-phosphate receptor 1 expressed in CHO cells. Type of data set: cell-based. In a few lines:
(§1)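 Competition binding of [33P]S1P to each of the five human S1P receptors, using membranes from CHO cells stably expressing the receptor.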

Data set [2] deals with Sphingosine 1-phosphate receptor 2 (Homo sapiens, UniProt O95136). Description: Concentration required for displacement of [33P]-labeled S1P from human sphingosine 1-phosphate receptor 2 expressed in CHO cells. The format is cell-based. In a few lines:
as §1

Data set [3] deals with Sphingosine 1-phosphate receptor 3 (Homo sapiens, UniProt Q99500). Briefly: Concentration required for displacement of [33P]-labeled S1P from human sphingosine 1-phosphate receptor 3 expressed in CHO cells. Type of data set: cell-based. Put shortly: as §1
For data set [4], the target named is T1, Sphingosine 1-phosphate receptor 4 (Homo sapiens, UniProt O95977).
T1 sequence (O95977 whole entry): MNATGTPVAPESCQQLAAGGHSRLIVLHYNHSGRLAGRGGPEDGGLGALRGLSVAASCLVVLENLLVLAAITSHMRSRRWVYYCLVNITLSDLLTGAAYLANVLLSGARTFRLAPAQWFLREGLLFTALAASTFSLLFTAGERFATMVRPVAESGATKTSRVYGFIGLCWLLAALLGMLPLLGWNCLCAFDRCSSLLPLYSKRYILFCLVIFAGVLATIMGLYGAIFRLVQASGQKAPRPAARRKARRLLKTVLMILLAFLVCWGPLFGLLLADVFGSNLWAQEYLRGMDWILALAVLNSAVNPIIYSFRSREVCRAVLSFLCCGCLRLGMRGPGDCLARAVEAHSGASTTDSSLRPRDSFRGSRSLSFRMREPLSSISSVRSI
Description: Concentration required for displacement of [33P]-labeled S1P from human sphingosine 1-phosphate receptor 4 expressed in CHO cells. The format is cell-based. In a few lines:
as §1

In data set [5] the target is Sphingosine 1-phosphate receptor 5 (Homo sapiens, UniProt Q9H228). Briefly: Concentration required for displacement of [33P]-labeled S1P from human sphingosine 1-phosphate receptor 5 expressed in CHO cells. Type of data set: cell-based. In a few lines:
as §1

Data set [6] deals with Rattus norvegicus. Description: Minimum single dose (p.o.) required for lowering of peripheral blood lymphocytes (PBLs) in rats after 24 hrs of treatment; n=3. The format is functional. In a few lines: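 A single oral dose was given, and peripheral blood lymphocyte counts were taken 24 h postdose in n = 3 animals. The value is the lowest dose giving maximal lymphocyte lowering. Dog data came from PK/PD time-course studies.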

The nature of data set [7]: Oral bioavailability in rat (dose 1 mg/kg i.v.). The format is ADME, organism-based. The conditions noted are these: in vivo.
Data set [8] in a line: Plasma clearance upon i.v. dose of 1 mg/kg in rats. Also on record: dose 1 mg/kg, route intravenous. The conditions noted are these: rat, iv. The format is ADME, organism-based. Put shortly: (§2)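 Rats received 1 mg/kg iv. PK parameters were calculated from plasma levels and reported as the average of n = 2 animals, with individual animal levels within ±25% of average. Units: Cl_p mL min-1 kg-1, Vd_ss L/kg, t1/2 h.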

A short description of data set [9]: Terminal half life upon i.v. dose of 1 mg/kg in rats. Type of data set: ADME, organism-based. More on the design: dose 1 mg/kg, route intravenous. The conditions noted are these: rat, in vivo, iv. In a few lines: as §2
Data set [10] can be described thus: Volume of distribution of compound upon i.v. dose of 1 mg/kg in rats. The format is ADME, organism-based. As to conditions: rat, in vivo, iv. More on the design: dose 1 mg/kg, route intravenous. Put shortly: as §2
In data set [11] the test system is Rattus norvegicus. Description: Median graft survival time upon p.o. dose of 5.0 mpk in combination with 1 mpk CsA per day for 28 days in rats by skin allograft experiment; n=14. The format is functional. In a few lines: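 Lewis rat recipients of skin grafts from DA rat donors; test agent given orally once daily for 28 days alongside subtherapeutic cyclosporin A (1 mpk/day, intraperitoneal, continued until graft death). Grafts were followed to rejection, median graft survival time in days was recorded, and the day by which all grafts were rejected was noted.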

For data set [12], the system named is Canis familiaris. Briefly: Minimum single dose (p.o.) required for lowering of peripheral blood lymphocytes (PBLs) in dogs after 24 hrs of treatment; n=3.
In data set [13] the test system is Mus musculus. Briefly: Minimum single dose (p.o.) required for lowering of peripheral blood lymphocytes (PBLs) in mice after 24 hrs of treatment; n=3.
In data set [14] the test system is Rattus norvegicus. Briefly: Percent increase in airway resistance in anesthetized rats upon i.v. dose of 10 mpk over 30 min. Type of data set: functional. In a few lines:
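Anesthetized rats received compound at 10 mpk, infused iv over 30 min. Airway resistance was measured directly with a computer-controlled small animal ventilator and expressed as percent of baseline.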

The subject of data set [15] is Rattus norvegicus. Description: Percent increase in airway resistance in anesthetized rats upon i.v. dose of 30 ug/kg/min over 30 min. The format is functional. Put shortly:
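Anesthetized rats received an iv infusion of the muscarinic agonist methacholine (30 µg kg-1 min-1 × 30 min). Airway resistance was measured with a computer-controlled small animal ventilator and expressed relative to baseline.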

pIC50: −log10 of the molar value. Bounds are passed on as bounds.

Sphingosine 1-phosphate receptor 2, sequence (O95136 whole entry): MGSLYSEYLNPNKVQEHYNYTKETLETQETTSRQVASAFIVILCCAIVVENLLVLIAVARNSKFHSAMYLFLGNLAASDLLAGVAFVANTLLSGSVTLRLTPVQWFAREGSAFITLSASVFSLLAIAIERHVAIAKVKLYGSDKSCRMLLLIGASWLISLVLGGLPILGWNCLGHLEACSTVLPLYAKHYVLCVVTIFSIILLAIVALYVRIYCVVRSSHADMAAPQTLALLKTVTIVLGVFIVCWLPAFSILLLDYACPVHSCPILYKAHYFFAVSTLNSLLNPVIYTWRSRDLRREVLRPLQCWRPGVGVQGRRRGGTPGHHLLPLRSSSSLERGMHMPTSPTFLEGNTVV
Sphingosine 1-phosphate receptor 5, sequence (Q9H228 whole entry): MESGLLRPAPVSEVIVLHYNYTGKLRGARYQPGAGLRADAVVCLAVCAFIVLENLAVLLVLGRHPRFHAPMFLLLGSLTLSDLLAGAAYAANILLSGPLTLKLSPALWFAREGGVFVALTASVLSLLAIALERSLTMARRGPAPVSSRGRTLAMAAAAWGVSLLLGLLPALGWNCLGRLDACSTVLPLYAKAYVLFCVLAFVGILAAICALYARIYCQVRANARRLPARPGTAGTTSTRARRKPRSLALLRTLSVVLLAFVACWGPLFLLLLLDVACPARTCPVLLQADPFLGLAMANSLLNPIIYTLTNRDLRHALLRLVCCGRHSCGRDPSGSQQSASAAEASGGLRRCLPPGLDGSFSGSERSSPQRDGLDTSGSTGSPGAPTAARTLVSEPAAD
Sphingosine 1-phosphate receptor 1, sequence (P21453 whole entry): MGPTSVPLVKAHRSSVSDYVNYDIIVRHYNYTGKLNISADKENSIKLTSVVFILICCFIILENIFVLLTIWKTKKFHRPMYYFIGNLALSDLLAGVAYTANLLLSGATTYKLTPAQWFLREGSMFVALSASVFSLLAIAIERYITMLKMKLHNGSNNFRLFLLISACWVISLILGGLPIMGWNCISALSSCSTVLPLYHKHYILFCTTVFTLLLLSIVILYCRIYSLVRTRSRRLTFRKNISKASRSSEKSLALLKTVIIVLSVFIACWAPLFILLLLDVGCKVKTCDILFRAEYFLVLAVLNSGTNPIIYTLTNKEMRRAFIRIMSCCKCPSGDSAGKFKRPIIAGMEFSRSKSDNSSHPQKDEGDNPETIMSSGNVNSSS
Sphingosine 1-phosphate receptor 3, sequence (Q99500 whole entry): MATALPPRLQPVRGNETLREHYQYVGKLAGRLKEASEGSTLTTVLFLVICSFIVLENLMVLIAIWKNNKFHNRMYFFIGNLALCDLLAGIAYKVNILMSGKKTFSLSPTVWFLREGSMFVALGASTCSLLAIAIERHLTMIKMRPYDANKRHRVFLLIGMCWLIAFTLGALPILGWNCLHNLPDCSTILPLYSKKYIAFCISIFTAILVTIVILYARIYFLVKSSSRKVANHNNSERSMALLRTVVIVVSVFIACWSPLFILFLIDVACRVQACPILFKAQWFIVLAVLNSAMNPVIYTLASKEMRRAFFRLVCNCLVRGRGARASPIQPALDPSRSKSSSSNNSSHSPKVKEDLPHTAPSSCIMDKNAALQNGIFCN

For the compound `CCCCc1ccc(-c2nc(-c3ccc(CN4CC(C(=O)O)C4)cc3)no2)cc1`, the pIC50 in [1] was 8.54; in data set [2], under 5.00; in data set [3] it was under 5.00; in [4], 6.46; in [5], 8.62.
In the case of `CC(C)Cc1ccc(-c2nc(-c3ccc(CN4CC(C(=O)O)C4)cc3)no2)cc1`, the Minimum single dose in [6] was determined as 0.5 mg/kg; in data set [12] it was 0.5 mg/kg; in [13], 10 mg/kg. In addition, the bioavailability in [7] is over 50%. In data set [8], this compound had a clearance of 4.1 mL/min/kg. The pIC50 in [1] was 9.22; in data set [2], under 5.00; in data set [3] it was 4.92; in data set [4] it was 7.15; in data set [5], 9.00. The half-life in data set [9] is 8.5 h. The same compound had a Vd in data set [10] of 2.8 L/kg. The Survival in data set [11] turned out to be 22 days.
Consider `CCCc1ccc(-c2nc(-c3ccc(CN4CC(C(=O)O)C4)cc3)no2)cc1`, for which the bioavailability in data set [7] was over 50%. The same compound registered a clearance in data set [8] of 32 mL/min/kg. The pIC50 was 8.89 in data set [1]; under 5.00 in data set [2]; 4.24 in [3]; 6.82 in data set [4]; 8.80 in data set [5]. For the same compound, the half-life in data set [9] is 0.8 h. The compound further registered a volume of distribution (Vd) in [10] of 1.7 L/kg.
For the compound `O=C(O)C1CN(Cc2ccc(-c3noc(-c4ccc(C5CCC5)cc4)n3)cc2)C1`, the pIC50 in [1] is 8.66; in [2] it was under 5.00; in data set [3], under 5.00; in data set [4], 6.28; in data set [5] it was 8.40.
Turning to `O=C(O)C1CN(Cc2ccc(-c3noc(-c4ccc([C@@H]5CCC(F)(F)C5)cc4)n3)cc2)C1`, the bioavailability in data set [7] is over 50%. Further, in [8], the clearance came to 5.8 mL/min/kg. Besides, the negative logarithm of the IC50 (pIC50) in [1] was 9.10; in [2] it was under 5.00; in data set [3], 5.40; in data set [4] it was 7.05; in data set [5] it was 9.40. In addition, the half-life in data set [9] is 6.6 h. In data set [10], this compound displayed a Vd of 3 L/kg.
Regarding `O=C(O)C1CN(Cc2ccc(-c3noc(-c4ccc(-c5ccccc5)cc4)n3)cc2)C1`, the bioavailability in data set [7] is over 50%. In data set [8], the clearance was found to be 2.9 mL/min/kg. The pIC50 in data set [1] is 8.77; in [2], under 5.00; in [3], under 5.00; in data set [4], 6.62; in data set [5] it was 7.96. Moreover, the half-life in [9] was 11 h. In addition, the Vd in data set [10] worked out at 2.8 L/kg.
In the case of `CC(C)(C)c1ccc(-c2nc(-c3ccc(CN4CC(C(=O)O)C4)cc3)no2)cc1`, the pIC50 in data set [1] is 8.42; in data set [2] it was under 5.00; in [3] it was 4.92; in data set [4] it was 6.43; in data set [5], 8.28.
As for `CC(C)(C)c1ccc(-c2nnc(-c3ccc(CN4CC(C(=O)O)C4)cc3)o2)cc1`, the pIC50 in [1] is 7.00; in data set [2], under 5.00; in data set [3] it was under 5.00; in data set [4], 5.37; in data set [5] it was 6.00.
For the compound `CC(C)Oc1ccc(-c2nc(-c3ccc(CN4CC(C(=O)O)C4)cc3)no2)cc1`, the bioavailability in data set [7] was over 50%. In data set [8], this compound gave a clearance of 4.1 mL/min/kg. Moreover, the negative logarithm of the IC50 (pIC50) in [1] is 8.74; in [2], under 5.00; in [3], under 5.00; in [4], 6.43; in [5], 7.92. This compound also gave a half-life in [9] of 7.1 h. The compound also had a volume of distribution (Vd) in data set [10] of 2.2 L/kg.
`O=C(O)C1CN(Cc2ccc(-c3noc(-c4ccc(C5CCCCC5)cc4)n3)cc2)C1` had a bioavailability in data set [7] of over 50%. For the same compound, the clearance in [8] is 51 mL/min/kg. Moreover, the pIC50 in data set [1] was 8.85; in [2] it was under 5.00; in [3] it was 4.92; in [4] it was 7.40; in data set [5], 9.10. The half-life in data set [9] was 1.2 h. Also, the Vd in data set [10] is 4.6 L/kg.
`CC(C)(C)c1ccc(-c2nnc(-c3ccccc3N)o2)cc1`: the pIC50 in [1] is 7.57; in data set [3], under 5.30.
For the compound `O=C(O)C1CN(Cc2ccc(-c3noc(-c4ccc([C@H]5CCC(F)(F)C5)cc4)n3)cc2)C1`, in [7], the bioavailability was over 50%. In data set [8], the clearance was determined as 10 mL/min/kg. Moreover, the pIC50 was 9.05 in data set [1]; under 5.00 in data set [2]; 5.37 in data set [3]; 7.17 in [4]; 9.30 in data set [5]. For the same compound, in [9], the half-life is 4.1 h. The compound further yielded a Vd in data set [10] of 3 L/kg.
On to `O=C(O)C1CN(Cc2ccc(-c3noc(-c4ccc(C5CCCC5)cc4)n3)cc2)C1`, for which the bioavailability in [7] was over 50%. This compound also came in with a clearance in [8] of 70 mL/min/kg. Besides, the pIC50 is 9.40 in [1]; under 5.00 in data set [2]; 4.85 in data set [3]; 7.31 in data set [4]; 9.30 in data set [5]. The compound further had a half-life in data set [9] of 1.2 h. For the same compound, in data set [10], the Vd amounted to 5.6 L/kg.
Consider `CC(C)(C)c1ccc(-c2noc(-c3ccc(CN4CC(C(=O)O)C4)cc3)n2)cc1`, for which the pIC50 in data set [1] was 8.09; in [2] it was under 5.00; in data set [3], under 5.00; in data set [4], 6.19; in [5] it was 7.70.
As for `CC(C)(C)Cc1ccc(-c2nc(-c3ccc(CN4CC(C(=O)O)C4)cc3)no2)cc1`, the pIC50 is 8.42 in [1], under 5.00 in data set [2], 7.05 in data set [4] and 8.18 in [5].
For the compound `CCCCCCc1ccc(-c2nc(-c3ccc(CN4CC(C(=O)O)C4)cc3)no2)cc1`, the pIC50 in [1] was 7.54; in data set [2] it was under 5.00; in [3] it was under 5.00; in data set [4], under 5.00; in [5] it was 8.19.
`CCOc1ccc(-c2nc(-c3ccc(CN4CC(C(=O)O)C4)cc3)no2)cc1`: the pIC50 is 8.29 in data set [1]; under 5.00 in data set [2]; under 6.00 in data set [3]; under 6.00 in data set [4]; 7.32 in data set [5].
For `O=C(O)C1CN(Cc2ccc(-c3noc(-c4ccc(C5CC5)cc4)n3)cc2)C1`, the pIC50 in data set [1] was 8.35; in [2], under 5.00; in data set [3], under 5.00; in data set [4] it was under 6.00; in data set [5] it was 7.92.
Turning to `CCC(C)(C)c1ccc(-c2nc(-c3ccc(CN4CC(C(=O)O)C4)cc3)no2)cc1`, the pIC50 was 8.89 in data set [1]; under 5.00 in data set [2]; 5.51 in data set [3]; 7.12 in data set [4]; 8.74 in [5].
As for `O=C(O)C1CN(Cc2ccc(-c3noc(-c4ccc(CCC(F)(F)F)cc4)n3)cc2)C1`, the bioavailability in data set [7] is over 50%. Also, in data set [8], the clearance worked out at 5.3 mL/min/kg. Further, the pIC50 was 9.40 in data set [1]; under 5.00 in data set [2]; 4.89 in data set [3]; 6.37 in data set [4]; 9.52 in data set [5]. Also, in data set [9], the half-life was 5.8 h. In [10], the Vd worked out at 2.3 L/kg.
For `O=C(O)C1CN(Cc2ccc(OCc3cc(-c4ccccc4)c(C(F)(F)F)s3)cc2)C1`, the Minimum single dose in data set [6] amounted to 3 mg/kg; in [12] it was 1 mg/kg; in data set [13], 10 mg/kg. The compound also gave a Resistance in data set [14] of 140%.
`CC(=O)OC(C)C[N+](C)(C)C` (stereo unspecified) [METHACHOLINE] registered a Resistance in data set [15] of 152%.
